What was measured:
[1] = target: Protein kinase C alpha type (Homo sapiens, UniProt P17252); assay: Displacement of [20-3H]PDBU from recombinant PKCalpha in presence of phosphatidylserine
Summary of the method: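 Competition binding with recombinant single-isozyme PKC-α as the target enzyme. Each ligand's ability to displace bound [20-³H]phorbol 12,13-dibutyrate was measured in the presence of phosphatidylserine. Ki values were derived from the competition, and both E- and Z-isomers were assayed.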

[2] = target: T1, Protein kinase C delta type (Homo sapiens, UniProt Q05655); assay: Ratio of binding affinity to PKCdeltaC1b in presence to absence of phospholipid
Target sequence in this assay (Q05655 whole entry, looked up): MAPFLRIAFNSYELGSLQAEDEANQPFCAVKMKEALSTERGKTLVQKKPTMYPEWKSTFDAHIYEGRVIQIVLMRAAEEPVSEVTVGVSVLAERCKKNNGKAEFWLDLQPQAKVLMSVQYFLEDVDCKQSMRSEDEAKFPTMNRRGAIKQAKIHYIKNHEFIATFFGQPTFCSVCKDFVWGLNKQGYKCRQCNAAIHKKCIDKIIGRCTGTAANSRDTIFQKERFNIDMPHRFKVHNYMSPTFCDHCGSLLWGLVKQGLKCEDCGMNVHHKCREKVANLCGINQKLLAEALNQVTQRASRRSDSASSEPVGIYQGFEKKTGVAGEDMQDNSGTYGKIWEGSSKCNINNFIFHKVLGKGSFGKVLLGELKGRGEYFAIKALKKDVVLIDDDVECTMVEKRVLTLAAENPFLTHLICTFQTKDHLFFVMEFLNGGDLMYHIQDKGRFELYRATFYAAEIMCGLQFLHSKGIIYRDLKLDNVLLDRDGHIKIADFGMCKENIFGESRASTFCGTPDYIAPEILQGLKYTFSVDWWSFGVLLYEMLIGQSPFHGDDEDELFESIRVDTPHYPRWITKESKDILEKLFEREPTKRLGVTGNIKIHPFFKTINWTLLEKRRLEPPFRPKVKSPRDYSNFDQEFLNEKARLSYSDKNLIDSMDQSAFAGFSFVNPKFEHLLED

[3] = target: T1, Protein kinase C delta type; assay: Binding affinity to PKCdeltaC1b in absence of phospholipid
Target sequence in this assay (Q05655 whole entry): as the sequence (Q05655 whole entry, looked up) above

[4] = target: T1, Protein kinase C delta type; assay: Binding affinity to PKCdeltaC1b in presence of phospholipid
Target sequence in this assay (Q05655 whole entry): as the sequence (Q05655 whole entry, looked up) above

| SMILES | Ki [1] [nM] | also measured |
| --- | --- | --- |
| CCCCCCC/C=C1\CC(CO)(COC(=O)CCc2ccccc2)OC1=O (stereo unspecified) | 18 | – |
| CC(C)C(C/C=C1/CC(CO)(COC(=O)C2CCCCC2)OC1=O)C(C)C (stereo unspecified) | 8 | – |
| CCCCCCCCC/C=C1\CC(CO)(COC(=O)C2CCCCC2)OC1=O (stereo unspecified) | 9 | – |
| COc1ccccc1/C=C1\CC(CO)(COC(=O)CC(C(C)C)C(C)C)OC1=O (stereo unspecified) | 16 | – |
| CC(C)C(C/C=C1/CC(CO)(COC(=O)c2ccccc2O)OC1=O)C(C)C (stereo unspecified) | 30 | – |
| CCCCCC/C=C1\CC(CO)(COC(=O)CCCc2ccccc2)OC1=O (stereo unspecified) | 27 | – |
| CC(C)C(CC(=O)OCC1(CO)C/C(=C\c2ccccc2O)C(=O)O1)C(C)C (stereo unspecified) | 22 | – |
| CCCCCCCCC/C=C1/CC(CO)(COC(=O)C2CCCCC2)OC1=O (stereo unspecified) | 5 | – |
| COc1ccc(/C=C2\CC(CO)(COC(=O)CC(C(C)C)C(C)C)OC2=O)cc1 (stereo unspecified) | 7 | – |
| CCCCCCCCC/C=C1\CC(CO)(COC(=O)c2ccccc2)OC1=O (stereo unspecified) | 14 | – |
| CC(C)C(C/C=C1/CC(CO)(COC(=O)c2cccc(O)c2)OC1=O)C(C)C (stereo unspecified) | 406 | – |
| CC(C)C(C/C=C1\CC(CO)(COC(=O)c2ccccc2)OC1=O)C(C)C (stereo unspecified) | 28 | – |
| COc1ccccc1C(=O)OCC1(CO)C/C(=C\CC(C(C)C)C(C)C)C(=O)O1 (stereo unspecified) | 73 | – |
| CC(C)C(C/C=C1\CC(CO)(COC(=O)c2ccc(O)cc2)OC1=O)C(C)C (stereo unspecified) | 2400 | Ratio Ki [2]: 17; Ki [3]: 16900 nM; Ki [4]: 980 nM |
| COc1ccc(C(=O)OCC2(CO)C/C(=C\CC(C(C)C)C(C)C)C(=O)O2)cc1 (stereo unspecified) | 36 | – |
| CC(C)C(C/C=C1\CC(CO)(COC(=O)c2cccc(O)c2)OC1=O)C(C)C (stereo unspecified) | 670 | – |
| CC(C)C(CC(=O)OCC1(CO)C/C(=C\c2ccc(O)cc2)C(=O)O1)C(C)C (stereo unspecified) | 19 | Ratio Ki [2]: 121; Ki [3]: 170 nM; Ki [4]: 1.4 nM |
| CC(C)C(C/C=C1\CC(CO)(COC(=O)c2ccccc2O)OC1=O)C(C)C (stereo unspecified) | 67 | – |

| SMILES | Ki [1] [nM] | also measured |
| --- | --- | --- |
| CC(C)C(CC(=O)OCC1(CO)C/C(=C\c2cccc(O)c2)C(=O)O1)C(C)C (stereo unspecified) | 17 | – |
| COc1ccc(C(=O)OCC2(CO)C/C(=C/CC(C(C)C)C(C)C)C(=O)O2)cc1 (stereo unspecified) | 18 | – |
| CC(C)C(C/C=C1\CC(CO)(COC(=O)C2CCCCC2)OC1=O)C(C)C (stereo unspecified) | 10 | – |
| CCCCCC/C=C1/CC(CO)(COC(=O)CCCc2ccccc2)OC1=O (stereo unspecified) | 17 | – |
| COc1cccc(/C=C2\CC(CO)(COC(=O)CC(C(C)C)C(C)C)OC2=O)c1 (stereo unspecified) | 12 | – |
| CCCCCCC/C=C1/CC(CO)(COC(=O)CCc2ccccc2)OC1=O (stereo unspecified) | 14 | – |
| CC(C)C(C/C=C1/CC(CO)(COC(=O)c2ccc(O)cc2)OC1=O)C(C)C (stereo unspecified) | 983 | – |
| CC(C)C(CC(=O)OCC1(CO)C/C(=C\c2ccccc2)C(=O)O1)C(C)C (stereo unspecified) | 12 | – |
| COc1ccccc1C(=O)OCC1(CO)C/C(=C/CC(C(C)C)C(C)C)C(=O)O1 (stereo unspecified) | 23 | – |
| CCCCCCCC/C=C1/CC(CO)(COC(=O)Cc2ccccc2)OC1=O (stereo unspecified) | 45 | – |
| COc1cccc(C(=O)OCC2(CO)C/C(=C/CC(C(C)C)C(C)C)C(=O)O2)c1 (stereo unspecified) | 24 | – |
| CC(C)C(CC(=O)OCC1(CO)C/C(=C\Cc2ccccc2)C(=O)O1)C(C)C (stereo unspecified) | 14 | – |
| CC(C)C(C/C=C1/CC(CO)(COC(=O)c2ccccc2)OC1=O)C(C)C (stereo unspecified) | 16 | – |
| CCCCCCCCC/C=C1/CC(CO)(COC(=O)c2ccccc2)OC1=O (stereo unspecified) | 9 | – |
| CCCCCCCC/C=C1\CC(CO)(COC(=O)Cc2ccccc2)OC1=O (stereo unspecified) | 44 | – |
| COc1cccc(C(=O)OCC2(CO)C/C(=C\CC(C(C)C)C(C)C)C(=O)O2)c1 (stereo unspecified) | 39 | – |
| CC(C)C(CC(=O)OCC1(CO)C/C(=C\CCc2ccccc2)C(=O)O1)C(C)C (stereo unspecified) | 9 | – |
